Results taken from ChEMBL document CHEMBL3992558, “Benzimidazole inhibitors from the Niclosamide chemotype inhibit Wnt/β-catenin signaling with selectivity over effects on ATP homeostasis” (Bioorg Med Chem, 2017).
Calls of active or inactive are those of the source. The rule behind the calls is not given here.

Columns and labels:
Homo sapiens [1] = species: Homo sapiens; assay: Inhibition of Wnt/beta-catenin signaling (unknown origin) expressed in HEK293 cells assessed as inhibition of Wnt3A-stimulated beta-catenin response transcription at 10 uM after 6 hrs by TOPflash dual luciferase reporter gene assay relative to control; assay type: cell-based
Procedure, shortened: (§1)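 HEK293 cells stably carrying p8xTOPFlash and Renilla pRL-TK were seeded at confluency and given Wnt-3A conditioned medium (from L Wnt-3A cells) containing compound, 0.04–10 μM, or DMSO for 6 h. Lysates were read by dual-luciferase assay. The DMSO/Wnt3A signal was set as 100%, and curves were fit (mean ± SEM, n ≥ 3). Percent inhibition at 10 μM was reported where no IC50 could be fitted.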

Homo sapiens [2] = species: Homo sapiens; assay: Inhibition of Wnt/beta-catenin signaling in human U2OS cells expressing GFP-fused Fzd1 assessed as GFP-Fzd1 internalization by measuring number of punctate formed at 12.5 uM after 6 hrs by confocal microscopic method; assay type: cell-based
Procedure, shortened: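 U2OS cells stably expressing Frizzled1-GFP were plated in confocal dishes for 24 h, then treated with 12.5 μM compound in DMSO or DMSO for 6 h at 37°C and fixed in 4% paraformaldehyde. Confocal images (488-nm excitation) were read twice, blinded, and punctate was scored versus control on a 0–5 scale (0, 1, 3, 5).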

[3] = (§2) Inhibition of Wnt/beta-catenin signaling (unknown origin) expressed in HEK293 cells assessed as inhibition of Wnt3A-stimulated beta-catenin response transcription after 6 hrs by TOPflash dual luciferase reporter gene assay; assay type: cell-based; conditions: Homo sapiens, HEK293, 6 h; procedure, shortened: as §1
HCT-116 [4] = assay: Effect on ATP homeostasis in human HCT116 cells assessed as reduction in ATP level at 2 uM after 3 hrs in glucose supplemented media by ATP bioluminescent assay; conditions: hct-116, 3 h
Homo sapiens [5] = species: Homo sapiens; assay: Inhibition of Wnt/beta-catenin signaling in human HCT116 cells assessed as downregulation of Cyclin D1 protein expression at 5 uM after 18 hrs by Western blot method; assay type: cell-based
Procedure, shortened: (§3)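 HCT-116 (McCoy's 5A) or SW480 (MEM) cells, each with 10% FBS, were grown 48 h on poly-D-lysine-coated wells to 60–80% confluency. Fresh medium with compound or DMSO (0.1% final) was added for 18 h. Cytosolic fractions (β-catenin, Axin2) were isolated with hypotonic buffer, or whole cells were lysed in Laemmli buffer (c-Myc, Cyclin D1, Survivin). Immunoblots used β-actin as loading control.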

HCT-116 [6] = assay: Effect on ATP homeostasis in human HCT116 cells assessed as reduction in ATP level at 0.16 uM after 3 hrs in absence of glucose by ATP bioluminescent assay; assay type: ADME, cell-based; set-up: scale not given: the % may be the effect or the level left; conditions: hct-116, 3 h
Homo sapiens [7] = species: Homo sapiens; assay: Inhibition of Wnt/beta-catenin signaling in human HCT116 cells assessed as downregulation of survivin protein expression at 5 uM after 18 hrs by Western blot method; assay type: cell-based; procedure, shortened: as §3
Homo sapiens [8] = species: Homo sapiens; assay: Inhibition of Wnt/beta-catenin signaling in human SW480 cells assessed as downregulation of Cyclin D1 protein expression at 5 uM after 18 hrs by Western blot method; assay type: cell-based; procedure, shortened: as §3
Homo sapiens [9] = species: Homo sapiens; assay: Inhibition of Wnt/beta-catenin signaling in human SW480 cells assessed as downregulation of c-Myc protein expression at 5 uM after 18 hrs by Western blot method; assay type: cell-based; procedure, shortened: as §3
Homo sapiens [10] = species: Homo sapiens; assay: as §2; assay type: cell-based; procedure, shortened: as §1
HCT-116 [11] = assay: Effect on ATP homeostasis in human HCT116 cells assessed as reduction in ATP level at 0.5 to 2 uM after 3 hrs in glucose supplemented media by ATP bioluminescent assay; assay type: ADME, cell-based; conditions: hct-116, 3 h
Procedure, shortened: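 HCT-116 cells attached overnight on poly-D-lysine plates, then treated 3 h at 37°C in DMEM with 2mM sodium pyruvate, 2mM L-glutamine and 5mM glucose (0.1% final DMSO). ATP was read by luciferase bioluminescence after lysis with Somatic Cell ATP Releasing Reagent, normalized to DMSO control.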

Homo sapiens [12] = species: Homo sapiens; assay: Inhibition of Wnt/beta-catenin signaling in human HCT116 cells assessed as downregulation of cytosolic beta-catenin protein expression at 5 uM after 18 hrs by Western blot method; assay type: cell-based; procedure, shortened: as §3
Homo sapiens [13] = species: Homo sapiens; assay: Inhibition of Wnt/beta-catenin signaling in human HCT116 cells assessed as downregulation of c-Myc protein expression at 5 uM after 18 hrs by Western blot method; assay type: cell-based; procedure, shortened: as §3
Homo sapiens [14] = species: Homo sapiens; assay: Inhibition of Wnt/beta-catenin signaling (unknown origin) expressed in HEK293 cells assessed as inhibition of Wnt3A-stimulated beta-catenin response transcription at 0.16 uM after 6 hrs by TOPflash dual luciferase reporter gene assay relative to control; assay type: cell-based
Procedure, shortened: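 TOPFlash/Renilla stable HEK293 cells were split from the same batch as parallel ATP assay plates, attached overnight, then treated 6 h with compound in Wnt-3A conditioned medium. Dual-luciferase read-out was taken relative to the DMSO control. Three separate experiments used different cell batches.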

Homo sapiens [15] = species: Homo sapiens; assay: Inhibition of Wnt/beta-catenin signaling in human SW480 cells assessed as downregulation of cytosolic beta-catenin protein expression at 5 uM after 18 hrs by Western blot method; assay type: cell-based; procedure, shortened: as §3
Homo sapiens [16] = species: Homo sapiens; assay: Inhibition of Wnt/beta-catenin signaling in human HCT116 cells assessed as downregulation of cytosolic Axin2 protein expression at 5 uM after 18 hrs by Western blot method; assay type: cell-based; procedure, shortened: as §3
Homo sapiens [17] = species: Homo sapiens; assay: Inhibition of Wnt/beta-catenin signaling in human SW480 cells assessed as downregulation of cytosolic Axin2 protein expression at 5 uM after 18 hrs by Western blot method; assay type: cell-based; procedure, shortened: as §3
HEK293 (Homo sapiens) = assay: Effect on ATP homeostasis in human HEK293 cells assessed as reduction in ATP level after 3 hrs in absence of glucose by ATP bioluminescent assay; conditions: HEK293, 3 h
Homo sapiens [18] = species: Homo sapiens; assay: Inhibition of Wnt/beta-catenin signaling in human SW480 cells assessed as downregulation of survivin protein expression at 5 uM after 18 hrs by Western blot method; assay type: cell-based; procedure, shortened: as §3
HCT-116 [19] = assay: Effect on ATP homeostasis in human HCT116 cells assessed as reduction in ATP level after 3 hrs in absence of glucose by ATP bioluminescent assay; assay type: ADME, cell-based; conditions: for Activity: human, hct-116, 3 h; for IC50: Homo sapiens, HCT-116, 3 h
Procedure, shortened: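 HCT-116 cells attached overnight on poly-D-lysine plates in McCoy's 5A/10% FBS, then switched to glucose-free DMEM with 2mM sodium pyruvate and 2mM L-glutamine containing compound (0.1% final DMSO). After 3 h at 37°C, 5% CO2, cells were lysed in Somatic Cell ATP Releasing Reagent and ATP was read by luciferase bioluminescence, normalized to DMSO control.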

Homo sapiens [20] = species: Homo sapiens; assay: Inhibition of Wnt/beta-catenin signaling (unknown origin) expressed in HEK293 cells assessed as inhibition of Wnt3A-stimulated beta-catenin response transcription at 0.31 uM after 6 hrs by TOPflash dual luciferase reporter gene assay relative to control; assay type: cell-based
Procedure, shortened: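 HEK293 cells stably carrying p8xTOPFlash and a Renilla luciferase control (pRL-TK), grown in MEM with 10% FBS and 1ug/mL puromycin. Cells were seeded at confluence, then given Wnt-3A conditioned medium (from L Wnt-3A cells) with compound (0.04 to 10μM) or DMSO for 6 h. Lysates were read by dual luciferase, with the Wnt3A + DMSO signal set as 100%.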

Cc1ccc(S(=O)(=O)Nc2ccccc2-c2nc3cc(C(F)(F)F)ccc3[nH]2)cc1
inhibition (Homo sapiens [1]): 57%
Activity (Homo sapiens [2]): 0

Oc1ccc(Cl)cc1-c1nc2cc(F)ccc2[nH]1
IC50 [3]: 7.65 µM
Activity (Homo sapiens [2]): 0

O=S(=O)(Nc1ccccc1-c1nc2cc(C(F)(F)F)ccc2[nH]1)c1c(F)cccc1F
inhibition (Homo sapiens [1]): 8%
Activity (Homo sapiens [2]): 0

COc1ccc2[nH]c(-c3cc(Cl)ccc3O)nc2c1
IC50 [3]: 1.27 µM
Activity (Homo sapiens [2]): 0

CS(=O)(=O)Nc1ccccc1-c1nc2cc(C(F)(F)F)ccc2[nH]1
inhibition (Homo sapiens [1]): 74%
Activity (Homo sapiens [2]): 0

COc1ccc(O)c(-c2nc3cc([N+](=O)[O-])ccc3[nH]2)c1
IC50 [3]: 4.19 µM
Activity (Homo sapiens [2]): 0

Cc1ccc(S(=O)(=O)Nc2ccc(Cl)cc2-c2nc3cc([N+](=O)[O-])ccc3[nH]2)cc1
inhibition (Homo sapiens [1]): 48%
Activity (Homo sapiens [2]): 0

CS(=O)(=O)Nc1ccccc1-c1nc2cc([N+](=O)[O-])ccc2[nH]1
inhibition (Homo sapiens [1]): 50%
Activity (Homo sapiens [2]): 0

CC[C@H]1/C=C/C=C/C[C@@H](C)[C@H](O)[C@@](C)(O)C(=O)[C@@H](C)[C@H](O)[C@@H](C)C(=O)[C@@H](C)[C@H](O)[C@@H](C)/C=C/C(=O)O[C@@H]2[C@H](C)[C@H](CC1)O[C@]1(CC[C@H](C)[C@H](C[C@@H](C)O)O1)[C@H]2C [OLIGOMYCIN]
Activity (HCT-116 [4]): Toxic

Cc1ccc(S(=O)(=O)Nc2ccccc2-c2nc3cc([N+](=O)[O-])ccc3[nH]2)cc1
inhibition (Homo sapiens [1]): 53%
Activity (Homo sapiens [2]): 0

O=[N+]([O-])c1ccc2[nH]c(-c3ccccc3NS(=O)(=O)c3c(F)cccc3F)nc2c1
inhibition (Homo sapiens [1]): 15%
Activity (Homo sapiens [2]): 0

Oc1ccc(Cl)cc1-c1nc2cc(C(F)(F)F)ccc2[nH]1
inhibition (Homo sapiens [5]): Active
Activity (HCT-116 [6]): Non-Toxic
inhibition (Homo sapiens [7]): Active
inhibition (Homo sapiens [8]): Active
inhibition (Homo sapiens [9]): Active
IC50 [3]: 0.23 to 0.27 µM
inhibition (Homo sapiens [10]): Dose-dependent effect
Activity (HCT-116 [11]): Non-Toxic
inhibition (Homo sapiens [12]): Active
inhibition (Homo sapiens [13]): Active
inhibition (Homo sapiens [14]): 40 to 50%
inhibition (Homo sapiens [15]): Active
inhibition (Homo sapiens [16]): Active
inhibition (Homo sapiens [17]): Active
EC50 (HEK293 (Homo sapiens)): ≥ 5 µM
inhibition (Homo sapiens [18]): Active
Activity (Homo sapiens [2]): 3
Activity (HCT-116 [19]): Dose-dependent effect

O=C(Nc1ccc([N+](=O)[O-])cc1Cl)c1cc(Cl)ccc1O [NICLOSAMIDE]
inhibition (Homo sapiens [5]): Active
Activity (HCT-116 [6]): > 80%
inhibition (Homo sapiens [7]): Active
inhibition (Homo sapiens [8]): Active
inhibition (Homo sapiens [9]): Active
IC50 [3]: 0.12 to 0.28 µM
inhibition (Homo sapiens [10]): Dose-dependent effect
Activity (HCT-116 [11]): Toxic
inhibition (Homo sapiens [12]): Active
inhibition (Homo sapiens [13]): Active
inhibition (Homo sapiens [14]): 40 to 50%
inhibition (Homo sapiens [15]): Active
inhibition (Homo sapiens [16]): Active
inhibition (Homo sapiens [17]): Active
EC50 (HEK293 (Homo sapiens)): 0.056 µM
inhibition (Homo sapiens [18]): Active
Activity (Homo sapiens [2]): 5
IC50 (HCT-116 [19]): 0.25 µM
Activity (HCT-116 [19]): Dose-dependent effect

Cc1ccc(S(=O)(=O)Nc2ccc(Cl)cc2C(=O)Nc2ccc([N+](=O)[O-])cc2Cl)cc1
IC50 [3]: 1.5 µM
Activity (Homo sapiens [2]): 3
IC50 (HCT-116 [19]): < 0.25 µM

Cc1ccc(O)c(-c2nc3cc([N+](=O)[O-])ccc3[nH]2)c1
IC50 [3]: 1.69 µM
Activity (HCT-116 [11]): Non-Toxic
Activity (Homo sapiens [2]): 0

Oc1ccc(Cl)cc1-c1nc2ccccc2[nH]1
IC50 [3]: 2.67 µM
Activity (Homo sapiens [2]): 0

O=[N+]([O-])c1ccc2nc(-c3cc(Cl)ccc3O)[nH]c2c1
inhibition (Homo sapiens [5]): Active
inhibition (Homo sapiens [7]): Active
inhibition (Homo sapiens [8]): Active
inhibition (Homo sapiens [9]): Active
IC50 [3]: 0.36 to 0.48 µM
inhibition (Homo sapiens [10]): Dose-dependent effect
inhibition (Homo sapiens [20]): 40%
inhibition (Homo sapiens [12]): Active
inhibition (Homo sapiens [13]): Active
inhibition (Homo sapiens [15]): Active
inhibition (Homo sapiens [16]): Active
inhibition (Homo sapiens [17]): Active
EC50 (HEK293 (Homo sapiens)): 2.9 µM
inhibition (Homo sapiens [18]): Active
Activity (Homo sapiens [2]): 3

CCCCCC[C@H]1C(=O)O[C@H](C)[C@H](NC(=O)c2cccc(NC=O)c2O)C(=O)O[C@@H](C)[C@@H]1OC(=O)CC(C)C [ANTIMYCIN A]
Activity (HCT-116 [4]): Toxic

N#CC(C#N)=NNc1ccc(OC(F)(F)F)cc1
Activity (HCT-116 [4]): Toxic

Cc1ccc(S(=O)(=O)Nc2ccc(Cl)cc2-c2nc3cc(C(F)(F)F)ccc3[nH]2)cc1
IC50 [3]: 3.2 µM
Activity (Homo sapiens [2]): 0

O=[N+]([O-])c1ccc2nc(-c3cc(Cl)cc(Cl)c3O)[nH]c2c1
IC50 [3]: 1.54 µM
Activity (HCT-116 [11]): Toxic
Activity (Homo sapiens [2]): 2
IC50 (HCT-116 [19]): < 0.25 µM

O=[N+]([O-])c1ccc2nc(-c3ccccc3O)[nH]c2c1
IC50 [3]: 4.44 µM
Activity (Homo sapiens [2]): 0
